B1: tRNA (parent)
chain: CUCUCGGUAGCCAAGUUGGUUUAAGGCGCAAGACUUUAAUUUAUCACUACGAAAUCUUGAGAUCGGGCGUUCGACUCGCCCCCGGGAGAUUUUUUCCUCGAGCAA

Variants at the floor of the assay were thinned out.

The series covers variants of B1. Kind of series: nonsense suppression (GFP-seq) (ratio to wild type); higher = more function; SUP4oc tRNA, yeast GFP reporter sort-seq. In a few lines: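 Each variant's nonsense suppression (GFPSEQ) is a cell-share-weighted bin median GFP/RFP relative to the unmutated parent tRNA. Yeast with genome-integrated tRNA variants from a ~3% random-mutation library, a galactose-driven GFP ochre reporter and RFP were grown in raffinose/galactose medium with 80 mg/L adenine, then sorted into GFP/RFP bins for Illumina sequencing. Variants needed ≥100 reads and ≥30 cells.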
Consider CUCUCGGUAGCCAAGUUGGUUUACGGCGCAAGACUUUAAUUUAUCACUACGAAAUCUUGCGAUCGGGCGUUCGACUCGCCCCCGGGAGAUUUUUUCCUCGAGCAA, for which the nonsense suppression worked out at 0.0269.
For CUCUCGGUAGCCAAGUUGGUUUACGGCGCAAGACUUUAAUUUAUCACUACGAAAUCUUGUGAUCGGGCGUUCGACUCGCCCCCGGGAGAUUUUUUCCUCGAGCAA the value was 1.07; for CUCUCGGUAGCCAAGUUGGUUUACGGCGCAAGACUUUAAUUUAUCACUACGAAAUCUUGGGAUCGGGCGUUCGACUCGCCCCCGGGAGAUUUUUUCCUCGAGCAA, 0.258; for CUCUCGGUAGCCAAGUUGGUUUACGGCGCUAGACUUUAAUUUAUCACUACGAAAUCUUGAGAUCGGGCGUUCGACUCGCCCCCGGGAGAUUUUUUCCUCGAGCAA, 0.11.
For CUCUCGGUAGCCAAGUUGGUUUGAGGCGCAAGACUUUAAUUUAUCACUACGAAAUCUUGAGAGCGGGCGUUCGACUCGCCCCCGGGAGAUUUUUUCCUCGAGCAA the value was not above 0.026; for CUCUCGGUAGCCAAGUUGGUUUGAGGCGCAAGACUUUAAUUUAUCACUACGAAAUCUUGAGAACGGGCGUUCGACUCGCCCCCGGGAGAUUUUUUCCUCGAGCAA, 0.0418.
For CUCUCGGUAGCCAAGUUGGUUUUAGGCGGAAGACUUUAAUUUAUCACUACGAAAUCUUGAGAUCGGGCGUUCGACUCGCCCCCGGGAGAUUUUUUCCUCGAGCAA the value was not above 0.026; for CUCUCGGUAGCCAAGUUGGUUUUAGGCGUAAGACUUUAAUUUAUCACUACGAAAUCUUGAGAUCGGGCGUUCGACUCGCCCCCGGGAGAUUUUUUCCUCGAGCAA, 0.112.
For the variant CUCUCGGUAGCCAAGUUGGUUUUAGGCGCAAGACUUUAAUUUAUCACUACGAAAUCUUGAGAUCGGGCGUUCGACUCUCCCCCGGGAGAUUUUUUCCUCGAGCAA, the nonsense suppression came out at 0.0382.
Regarding CUCUCGGUAGCCAAGUUGGUUUUAUGCGCAAGACUUUAAUUUAUCACUACGAAAUCUUGAGAUCGGGCCUUCGACUCGCCCCCGGGAGAUUUUUUCCUCGAGCAA, the nonsense suppression was not above 0.026.
Turning to CUCUCGGUAGCCAAGUUGGUUUUAGGCGCAAGACUUUAAUUUAUCACUACGAAAUCUUGAGAUCAGGCGUUCGACUCGCCCCCGGGAGAUUUUUUCCUCGAGCAA, the nonsense suppression is not above 0.026.
Regarding CUCUCGGUAGCCAAGUUGGUUUGAGGCGCAAGACUUUAAUUUAUCACUACGAAAUCUUGACAUCGGGCGUUCGACUCGCCCCCGGGAGAUUUUUUCCUCGAGCAA, the nonsense suppression was determined as 0.113.
In the case of CUCUCGGUAGCCAAGUUGGUUUGAGGCGCAAGACUUUAAUUUAUCACUACGAAAUCUUGAGAUCGGGCGUUCGACUCACCCCCGGGAGAUUUUUUCCUCGAGCAA, the nonsense suppression amounted to 0.0355.
Take CUCUCGGUAGCCAAGUUGGUUUGAGGCGCAAGACUUUAAUUUAUCACUACGAAAUCUUGAGAUCGGGCGUUCGACUCUCCCCCGGGAGAUUUUUUCCUCGAGCAA: the nonsense suppression turned out to be 0.0956.
For CUCUCGGUAGCCAAGUUGGUUUACGGCGCAAGACUUUAAUUUAUCACUACGAAAUCUUGAGAUCGGGCGUUCGACUCGCCCCCGGGAGAUUUUUUCCUCGAGCAA the value was 1.13; for CUCUCGGUAGCCAAGUUGGUUUGAGGCGCAAGACUUUAAUUUAUCACUACGAAAGCUUGAGAUCGGGCGUUCGACUCGCCCCCGGGAGAUUUUUUCCUCGAGCAA, not above 0.026.
For the variant CUCUCGGUAGCCAAGUUGGUUUGAGGCGCAAGACUUUAAUUUAUCACUACGAAACCUUGAGAUCGGGCGUUCGACUCGCCCCCGGGAGAUUUUUUCCUCGAGCAA, the nonsense suppression stood at 0.0273.
With CUCUCGGUAGCCAAGUUGGUUUGAGGCGCAAGACUUUAAUUUAUCACUACGAAAUCUUGAGAUCGGGCGUUCAACUCGCCCCCGGGAGAUUUUUUCCUCGAGCAA, the nonsense suppression turned out to be 0.0291.
Regarding CUCUCGGUAGCCAAGUUGGUUUGAGGCGCAAGACUUUAAUUUAUCACUACGAAAUCUUGAGAUCGGGCGUUCCACUCGCCCCCGGGAGAUUUUUUCCUCGAGCAA, the nonsense suppression was not above 0.026.
Take CUCUCGGUAGCCAAGUUGGUUUUAGGCGCAAGACUUUAAUUUAUCACUACGAAAUGUUGAGAUCGGGCGCUCGACUCGCCCCCGGGAGAUUUUUUCCUCGAGCAA: the nonsense suppression is not above 0.026.
For the variant CUCUCGGUAGCCAAGUUGGUUUUAGGCGCUAGACUUUAAUUUAUCACUACGAAAUCUUGAGAUCGGGCGUUCGACUCGCCCCCGGGAGAUUUUUUCCUCGAGCAA, the nonsense suppression stood at 0.0282.
Consider CUCUCGGUAGCCAAGUUGGUUUUAGGCGCAAGACUUUAAUUUAUCACUACGAAAUCUUGAGAUCGGGCGUUCGACUCGCCCCCGGAAGAUUUUUUCCUCGAGCAA, for which the nonsense suppression is not above 0.026.
Consider CUCUCGGUAGCCAAGUUGGUUUUAGGCGCAAGACUUUAAUUUAUCACUACGAAAUCUUGAGAUCCGGCGUUAGACUCGCCCCCGGGAGAUUUUUUCCUCGAGCAA, for which the nonsense suppression was not above 0.026.
In the case of CUCUCGGUAGCCAAGUUGGUUUUAGGCGCAAGACUUUAAUUUAUCACUACGAAACCUUGCGAUCGGGCUUUCGACUCGCCCCCGCGAGAUUUUUUCCUCGAGCAA, the nonsense suppression was not above 0.026.
For CUCUCGGUAGCCAAGUUGGUUUACGGCGCAAGACUUUAAUUUAUCACUACGAACUCUUGAGAUCGGGCGUUCGACUCGCCCCCGGGAGAUUUUUUCCUCGAGCAA the value was 0.198; for CUCUCGGUAGCCAAGUUGGUUUACGGCGCAAGACUUUAAUUUAUCACUACGAAGUCUUGAGAUCGGGCGUUCGACUCGCCCCCGGGAGAUUUUUUCCUCGAGCAA, 0.0609; for CUCUCGGUAGCCAAGUUGGUUUUAGGCGCAGGGCUUUAAUUUAUCACUACGAAAUCUUGAGAUCGGCCGUUCGACUCGCCCCCGGGAGAUUUUUUCCUCGAGCAA, not above 0.026.

These data come from the RNAGym collection of RNA variant scans (doi:10.1101/gad.245936.114).
